The record followed here is ChEMBL document CHEMBL1122345, “Antihypertensive agents: angiotensin converting enzyme inhibitors. 1-[3-(Acylthio)-3-aroylpropionyl]-L-prolines” (J Med Chem, 1983).

Molecules are shown by their SMILES.

For test [1], the target named is T1, Angiotensin-converting enzyme (Rattus norvegicus) (UniProt P47820).
T1 sequence (whole entry): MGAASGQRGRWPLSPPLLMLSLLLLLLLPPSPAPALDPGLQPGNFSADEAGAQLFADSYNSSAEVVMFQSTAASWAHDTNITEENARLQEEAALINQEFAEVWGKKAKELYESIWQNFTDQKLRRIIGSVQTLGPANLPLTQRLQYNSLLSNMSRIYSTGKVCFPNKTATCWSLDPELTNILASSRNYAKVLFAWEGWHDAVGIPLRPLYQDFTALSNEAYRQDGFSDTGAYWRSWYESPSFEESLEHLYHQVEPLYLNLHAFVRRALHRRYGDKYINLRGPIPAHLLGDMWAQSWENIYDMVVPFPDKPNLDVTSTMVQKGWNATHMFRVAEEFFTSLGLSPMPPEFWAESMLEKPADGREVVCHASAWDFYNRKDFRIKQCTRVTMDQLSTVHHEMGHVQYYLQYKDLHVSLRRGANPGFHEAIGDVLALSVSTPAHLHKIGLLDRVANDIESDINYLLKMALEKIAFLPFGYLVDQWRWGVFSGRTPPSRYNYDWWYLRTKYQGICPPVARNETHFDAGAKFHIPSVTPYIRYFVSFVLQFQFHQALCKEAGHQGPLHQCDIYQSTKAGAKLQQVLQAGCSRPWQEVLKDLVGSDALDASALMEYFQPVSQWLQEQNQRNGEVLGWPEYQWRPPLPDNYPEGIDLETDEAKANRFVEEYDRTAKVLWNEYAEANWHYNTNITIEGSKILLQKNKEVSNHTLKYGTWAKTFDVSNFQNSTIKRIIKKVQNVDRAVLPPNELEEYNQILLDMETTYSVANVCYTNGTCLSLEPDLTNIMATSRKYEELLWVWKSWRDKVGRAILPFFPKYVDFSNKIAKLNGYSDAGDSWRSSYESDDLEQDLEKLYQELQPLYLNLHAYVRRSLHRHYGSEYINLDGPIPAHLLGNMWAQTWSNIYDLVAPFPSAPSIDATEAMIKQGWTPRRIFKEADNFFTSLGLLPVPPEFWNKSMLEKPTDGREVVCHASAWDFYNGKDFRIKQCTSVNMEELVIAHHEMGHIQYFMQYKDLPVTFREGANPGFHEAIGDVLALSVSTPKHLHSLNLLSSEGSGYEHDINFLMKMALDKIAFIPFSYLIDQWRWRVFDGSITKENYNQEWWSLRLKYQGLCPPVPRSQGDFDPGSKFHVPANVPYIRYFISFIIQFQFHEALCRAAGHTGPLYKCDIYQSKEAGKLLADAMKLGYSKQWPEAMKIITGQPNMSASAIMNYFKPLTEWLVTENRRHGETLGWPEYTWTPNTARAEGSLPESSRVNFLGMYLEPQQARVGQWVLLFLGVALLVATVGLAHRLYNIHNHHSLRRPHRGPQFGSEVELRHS
The experiment in a line: (§1) Change in mean arterial blood pressure (MABP) after 20 mg/kg (po) dosage in Aorta-Coated renal hypertensive rat at 0.5 h. Type of test: functional, organism-based. Further details: dose 20 mg/kg. Summed up: (§2)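 Oral gavage to conscious, unrestrained rats made hypertensive by complete aortic ligation between the renal artery origins; only rats with MABP ≥150 mmHg on days 4–6 after coarctation used. Vehicle: ethanol, polyethylene glycol, Tween-80, diluted with saline. Direct arterial pressure via indwelling carotid cannula implanted 24 h earlier; change vs vehicle controls, means ± standard error, unpaired Student's t test.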

Test [2] concerns the target T1, Angiotensin-converting enzyme (Rattus norvegicus). Put plainly: Change in mean arterial blood pressure (MABP) after 20 mg/kg (po) dosage in Aorta-Coated renal hypertensive rat at 2.0 h. The test is classed as functional, organism-based. Further details: dose 20 mg/kg. Summed up:
as §2

Test [3] concerns Rattus norvegicus. The test is described as §1. Type of test: functional. Summed up:
as §2

Regarding `O=C(SC(CC(=O)N1CCCC1C(=O)O)C(=O)c1ccc(Br)cc1)c1ccccc1` (stereo not given), the Delta MABP was -10 mmHg in test [1] and -14.3 mmHg in test [2].
On to `CC(=O)SC(CC(=O)N1CCCC1C(=O)O)C(=O)c1ccc(Cl)cc1` (stereo not given), for which the figures for the “Delta MABP” value in test [3] and in test [2] were -17.33 mmHg and -11.7 mmHg, respectively.
Consider `CC(=O)SC(CC(=O)N1CCCC1C(=O)O)C(=O)c1ccc2ccccc2c1` (stereo not given), for which the Delta MABP was -17.3 mmHg in test [1] and -6.67 mmHg in test [2].
The like results for `O=C(SC(CC(=O)N1CCCC1C(=O)O)C(=O)c1cccc(F)c1)c1ccccc1` (stereo not given) were, in that order, -41 mmHg and 3.75 mmHg.
The like results for `C[C@H](CS)C(=O)N1CCC[C@H]1C(=O)O` were, in that order, -27.7 mmHg and -21.7 mmHg.
For the molecule `O=C(c1ccc(Br)cc1)C(S)CC(=O)N1CCCC1C(=O)O` (stereo not given), the Delta MABP was -8.8 mmHg in test [1] and -12 mmHg in test [2].
Consider `CC(=O)S[C@@H](C(=O)c1ccc(Br)cc1)[C@@H](C)C(=O)N1CCC[C@H]1C(=O)O`, for which the Delta MABP is -27.1 mmHg in test [1] and -31.3 mmHg in test [2].
For `COc1ccc(C(=O)C(CC(=O)N2CCCC2C(=O)O)SC(C)=O)cc1F` (stereo not given) the same measures were -12.7 mmHg and -11 mmHg.
As to `CC(=O)SC(CC(=O)N1CCCC1C(=O)O)C(=O)c1cccc(C(F)(F)F)c1` (stereo not given), the Delta MABP is -17.5 mmHg in test [1] and -0.83 mmHg in test [2].
On to `CC(=O)SC(CC(=O)N1CCCC1C(=O)O)C(=O)c1ccc(F)cc1` (stereo not given), for which the Delta MABP is -15.8 mmHg in test [1] and -14.7 mmHg in test [2].
As for `O=C(SC(CC(=O)N1CCCC1C(=O)O)C(=O)c1ccccc1)c1ccccc1` (stereo not given), the Delta MABP is -1 mmHg in test [1] and -22.7 mmHg in test [2].
Turning to `CC(=O)S[C@H](C(=O)c1ccc(Br)cc1)[C@@H](C)C(=O)N1CCC[C@H]1C(=O)O`, the Delta MABP in test [1] was -23.5 mmHg; in test [2], -26.7 mmHg.
For the molecule `CC(=O)S[C@@H](C(=O)c1ccccc1)[C@@H](C)C(=O)N1CCC[C@H]1C(=O)O`, the Delta MABP is -22.4 mmHg in test [1] and -17.1 mmHg in test [2].
The like results for `CC(=O)SC(CC(=O)N1CCCC1C(=O)O)C(=O)c1ccc(Br)cc1` (stereo not given) were, in that order, -18.3 mmHg and -10.4 mmHg.
The like results for `CC(=O)SC(C(=O)c1ccc(Cl)cc1)C(C)C(=O)N1CCCC1C(=O)O` (stereo not given) were, in that order, -24 mmHg and -30.5 mmHg.
Take `CC(=O)S[C@H](C(=O)c1cccc(F)c1)[C@@H](C)C(=O)N1CCC[C@H]1C(=O)O`: the Delta MABP in test [1] was -24.8 mmHg; in test [2] it was -28 mmHg.
Regarding `CC(=O)SC(CC(=O)N1CCCC1C(=O)O)C(=O)c1ccccc1` (stereo not given), the Delta MABP is -19.2 mmHg in test [3] and -5.25 mmHg in test [2].
For the molecule `CC(=O)SC(CC(=O)N1CCCC1C(=O)O)C(=O)c1ccc(C(C)(C)C)cc1` (stereo not given), the Delta MABP is -30 mmHg in test [1] and -19.2 mmHg in test [2].
For `CC(=O)S[C@H](C(=O)c1ccccc1)[C@@H](C)C(=O)N1CCC[C@H]1C(=O)O` the same measures were -23 mmHg and -23.2 mmHg.
In the case of `CC(=O)SC(CC(=O)N1CCCC1C(=O)O)C(=O)c1ccc2c(c1)CCC2` (stereo not given), the Delta MABP in test [1] is -18.5 mmHg; in test [2] it was -30 mmHg.
For `CC(=O)S[C@@H](C(=O)c1cccc(F)c1)[C@@H](C)C(=O)N1CCC[C@H]1C(=O)O`, the Delta MABP in test [1] was -17.5 mmHg.
Regarding `CC(=O)SC(CC(=O)N1CCCC1C(=O)O)C(=O)c1cccc(F)c1` (stereo not given), the Delta MABP in test [1] was -17 mmHg; in test [2], -5.43 mmHg.
`O=C(SC(CC(=O)N1CCCC1C(=O)O)C(=O)c1ccc(F)cc1)c1ccccc1` (stereo not given): the Delta MABP in test [1] is -12 mmHg; in test [2] it was -6.5 mmHg.
